The test system of series [1] is Mus musculus. Nature of the series: Anticonvulsant activity in CD1 albino mouse assessed as protection against maximal electroshock-induced seizures at 100 to 300 mg/kg, ip after 0.5 hrs. Type of series: functional. Conditions: read-out: MED. On the technique in general: The maximal electroshock test induces tonic seizures with an electrical stimulus.
Series [2] relates to Mus musculus. Nature of the series: Neurotoxicity in CD1 albino mouse assessed as acute motor impairment at 300 mg/kg, ip after 4 hrs by rotarod test. Type of series: toxicity, organism-based. Conditions: in vivo. Put shortly: (§1)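 Male CD-1 mice given 30, 100 or 300 mg/kg ip in 0.5% methylcellulose, tested at 0.5 and 4 h. Motor impairment was scored as failure to keep balance for at least 1 min on a rod rotating at 10 rpm. Minimum dose causing impairment reported.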

The subject of series [3] is Mus musculus. Kind of series: Antinociceptive activity in CD1 albino mouse assessed as reduction of formalin-induced licking response in inflammatory phase at 82.74 mg/kg, ip preincubated for 30 mins measured after 20 to 25 mins. Type of series: functional. Also noted: scale not given: the % may be the effect or the level left.
Series [4] concerns Mus musculus. Kind of series: Local anesthetic activity in CD1 albino mouse assessed prolongation of time reaction at 2 % concentration after 20 secs by tail immersion test relative to vehicle control. In kind it is functional. Put shortly: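 Compound at 1 or 2% in 0.5% methylcellulose, injected sc (0.2 ml) about 1 cm from the tail root of male CD-1 mice. After 15 min, the distal 3 cm of the tail was immersed in 50 ± 0.5 °C water and withdrawal time measured, cut off at 20 s. n=8; mean ± SEM; % prolongation relative to vehicle.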

The test system of series [5] is Mus musculus. Kind of series: Neurotoxicity in CD1 albino mouse assessed as acute motor impairment at 300 mg/kg, ip measured after 0.5 hrs by rotarod test. In kind it is toxicity, organism-based. Conditions: in vivo. Put shortly: as §1
For series [6], the system named is Mus musculus. Kind of series: Anticonvulsant activity in ip dosed CD1 albino mouse assessed as protection against maximal electroshock-induced seizures. Type of series: functional.
Series [7] concerns Mus musculus. Nature of the series: Anticonvulsant activity in CD1 albino mouse assessed as protection against subcutaneous pentylenetetrazole-induced seizures at 100 to 300 mg/kg, ip after 0.5 hrs. Type of series: functional. Conditions: CD1, 0.5 h, read-out: MED. The gist of the method:
(§2)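 Male CD-1 mice (16-26 g), compounds ip in 0.5% methylcellulose/water at 30, 100 or 300 mg/kg, 3-4 per group. At 0.5 or 4 h, pentylenetetrazole 85 mg/kg was injected sc. Protection was absence of clonic convulsions (at least 5 s) over a 30 min observation. Minimum active dose recorded.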

The species entered for series [8] is Mus musculus. Nature of the series: Protection index, ratio of TD50 for CD1 albino mouse to ED50 for protection against maximal electroshock-induced seizures in CD1 albino mouse. Put shortly: (§3)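 Quantitation in male CD-1 mice dosed ip at the previously estimated time of peak effect. Seizures were induced by MES or by sc pentylenetetrazole 85 mg/kg; rotarod at 10 rpm assessed motor impairment. Groups of six, at least three doses giving 10-90% effect.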

The test system of series [9] is Mus musculus. Kind of series: Anticonvulsant activity in ip dosed CD1 albino mouse assessed as time to peak effect. Type of series: functional. Put shortly:
as §3

For series [10], the system named is Mus musculus. Nature of the series: Antinociceptive activity in CD1 albino mouse assessed as reduction of formalin-induced licking response in neurogenic phase at 82.74 mg/kg, ip preincubated for 30 mins measured after 5 mins. Type of series: functional. Also noted: scale not given: the % may be the effect or the level left.
The test system of series [11] is Mus musculus. Kind of series: Antinociceptive activity in CD1 albino mouse assessed as reduction of formalin-induced licking response in inflammatory phase at 82.74 mg/kg, ip preincubated for 30 mins measured after 15 to 20 mins. In kind it is functional. More on the design: scale not given: the % may be the effect or the level left.
Series [12] concerns Mus musculus. Kind of series: Antinociceptive activity in CD1 albino mouse assessed as reduction of formalin-induced licking response in inflammatory phase at 82.74 mg/kg, ip preincubated for 30 mins measured after 25 to 30 mins. In kind it is functional. Also noted: scale not given: the % may be the effect or the level left.
The species named for series [13] is Rattus norvegicus. Nature of the series: Displacement of [3H]BTX from voltage-sensitive Na+ channel site 2 in rat cerebral cortex synaptoneurosomes at 100 uM after 60 mins by liquid scintillation spectroscopic analysis. Type of series: tissue-based. The gist of the method: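 Cerebral cortex synaptoneurosomes from rat, tested at 100 µM for inhibition of specific [3H]BTX binding to the voltage-sensitive Na+ channel site 2. Reported as % inhibition of control specific binding; run commercially.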

Series [14] in a line: Neurotoxicity in ip dosed CD1 albino mouse assessed as acute motor impairment by rotarod test. Type of series: toxicity, organism-based. Conditions: in vivo. The gist of the method:
as §3
Background: In the rotarod test animals must keep their balance on a rotating rod.

Series [15] has as its system Mus musculus. Kind of series: Anticonvulsant activity in ip dosed CD1 albino mouse assessed as protection against subcutaneous pentylenetetrazole-induced seizures. Type of series: functional. Put shortly: as §3
Series [16] has as its system Mus musculus. Nature of the series: Anticonvulsant activity in CD1 albino mouse assessed as protection against subcutaneous pentylenetetrazole-induced seizures at 300 mg/kg, ip after 4 hrs. Type of series: functional, organism-based. The gist of the method:
as §2

For series [17], the system named is Mus musculus. Nature of the series: Anticonvulsant activity in CD1 albino mouse assessed as protection against maximal electroshock-induced seizures at 100 to 300 mg/kg, ip after 4 hrs. Conditions: read-out: MED. Type of series: functional.
The subject of series [18] is Mus musculus. Kind of series: Protection index, ratio of TD50 for CD1 albino mouse to ED50 for protection against subcutaneous pentylenetetrazole-induced seizures in CD1 albino mouse. Put shortly:
as §3

For series [19], the system named is Mus musculus. Kind of series: Anticonvulsant activity in CD1 mouse assessed as protection against 32 mA-current- for 3 secs induced seizure at 100 mg/kg, ip after 0.25 hrs by 6Hz psychomotor seizure test. Type of series: functional. Put shortly:
(§4)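 Male CD-1 mice given 100 mg/kg ip in 0.5% methylcellulose, four per time point. Corneal stimulation at 32 mA, 0.2 ms monopolar rectangular pulses at 6 Hz for 3 s, from a constant-current device. A mouse was protected if it resumed normal exploratory behavior within 10 s. Reported as number protected over number tested.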

For series [20], the system named is Mus musculus. Kind of series: Anticonvulsant activity in CD1 albino mouse assessed as protection against maximal electroshock-induced seizures at 300 mg/kg, ip after 4 hrs. Type of series: functional, organism-based.
Series [21] concerns Mus musculus. Nature of the series: Anticonvulsant activity in CD1 mouse assessed as protection against 32 mA-current- for 3 secs induced seizure at 100 mg/kg, ip after 0.5 hrs by 6Hz psychomotor seizure test. Type of series: functional. The gist of the method:
as §4

In series [22] the test system is Mus musculus. Nature of the series: Antinociceptive activity in CD1 albino mouse assessed as reduction of formalin-induced licking response in inflammatory phase at 69.05 mg/kg, ip preincubated for 30 mins measured after 15 to 20 mins. In kind it is functional. More on the design: scale not given: the % may be the effect or the level left.
The subject of series [23] is Mus musculus. Kind of series: Neurotoxicity in CD1 albino mouse assessed as acute motor impairment at 100 to 300 mg/kg, ip after 0.5 hrs by rotarod test. Type of series: toxicity, organism-based. As to conditions: in vivo. The gist of the method:
as §1

Series [24] relates to Mus musculus. Kind of series: Antinociceptive activity in CD1 albino mouse assessed as reduction of formalin-induced licking response in neurogenic phase at 69.05 mg/kg, ip preincubated for 30 mins measured after 25 to 30 mins. In kind it is functional. More on the design: scale not given: the % may be the effect or the level left.
The test system of series [25] is Mus musculus. Nature of the series: Anticonvulsant activity in CD1 mouse assessed as protection against 32 mA-current- for 3 secs induced seizure at 100 mg/kg, ip after 2 hrs by 6Hz psychomotor seizure test. Type of series: functional, organism-based. Put shortly: as §4
In series [26] the test system is Mus musculus. Nature of the series: Antinociceptive activity in CD1 albino mouse assessed as reduction of formalin-induced licking response in neurogenic phase at 69.05 mg/kg, ip preincubated for 30 mins measured after 5 mins. Type of series: functional, organism-based.
The test system of series [27] is Mus musculus. Nature of the series: Anticonvulsant activity in ip dosed CD1 albino mouse assessed as protection against 32 mA-current- for 3 secs induced seizure by 6Hz psychomotor seizure test. In kind it is functional. Put shortly: (§5)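 6-Hz corneal stimulation at 32 mA (6 Hz, 3 s) in male CD-1 mice dosed ip. Groups of six received several doses until at least three points fell between 10 and 90% protection. […] PI = TD50/ED50 (rotarod).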

The species named for series [28] is Mus musculus. Nature of the series: Protection index, ratio of TD50 for CD1 albino mouse to ED50 for protection against 32 mA-current- for 3 secs induced seizure in CD1 albino mouse by 6Hz psychomotor seizure test. Put shortly:
as §5

Series [29] deals with Mus musculus. Kind of series: Anticonvulsant activity in ip dosed CD1 albino mouse assessed as time to peak effect by 6Hz psychomotor seizure test. In kind it is functional. Put shortly:
as §5

Broadly, the ED50 is the midpoint of the dose-response relation. For orientation: inhibition means the relative decrease from the control value, in per cent. What is called TD50 is the dose at which the toxic effect under study appears in half of the subjects.

Activity calls are given as the source filed them. No cut-off for these calls is given here.

Take `CC1CC(=O)N(CC(=O)N2CCN(c3cccc(Cl)c3)CC2)C1=O` (stereo not given): the minimal effective dose in series [1] worked out at 100 mg/kg; in series [7], 100 mg/kg; in [17], 300 mg/kg. The Activity entry in series [2] was “Non-toxic”; in series [3], 100%; in series [4] it was 17%; in [5], “Non-toxic”; in series [10] it was 67%; in series [11] it was 98%. Besides, in series [12], the Activity was found to be 96%. In addition, the ED50 in [6] came out at 82.7 mg/kg; in [15], 40.3 mg/kg. Also, the “Ratio TD50/ED50” value in series [8] worked out at 3.91; in series [18], 8. In addition, the Time in series [9] was 1 h. This molecule returned an inhibition in [13] of 28.5%. The TD50 in series [14] stood at 323 mg/kg. The outcome in series [16] was inactive.
As to `CCC1(C)CC(=O)N(CC(=O)N2CCN(c3ccc(F)cc3)CC2)C1=O` (stereo not given), the minimal effective dose in [1] and in series [7] was 100 mg/kg in each case. In addition, the Activity entry in series [2] is “Non-toxic”; in [4], 61%; in series [19], 75%; in [21] it was 75%; in series [22] it was 93%; in [24], 92%. The ED50 in series [6] was 69 mg/kg; in series [15], 130 mg/kg. In addition, the “Ratio TD50/ED50” value in [8] worked out at 2.76; in series [18] it was 1.47. The result in series [20], in series [16], in series [25] and in series [26] was inactive. For the same molecule, the Time in series [9] is 0.5 h. Besides, the inhibition in series [13] is 32.5%. Further, the TD50 in series [14] stood at 191 mg/kg. Also, in series [23], the MTC was determined as 300 mg/kg.
As for `CC1CC(=O)N(CC(=O)N2CCN(c3ccccc3Cl)CC2)C1=O` (stereo not given), the minimal effective dose in series [1] and in [7] was 300 mg/kg in each case. Moreover, the Activity entry is listed as “Non-toxic” in series [2] and 100% in series [19]. In addition, the ED50 in series [27] was determined as 152 mg/kg. Further, the outcome in [20], in series [16] and in series [25] was inactive. The “Ratio TD50/ED50” value in [28] is recorded as above 3.29. In series [14], the TD50 is above 500 mg/kg. The MTC in series [23] was found to be 300 mg/kg. Besides, the Time in [29] was determined as 0.25 h.

These data come from ChEMBL document CHEMBL3774376, “Synthesis, and anticonvulsant activity of new amides derived from 3-methyl- or 3-ethyl-3-methyl-2,5-dioxo-pyrrolidin-1-yl-acetic acids” (Bioorg Med Chem, 2016).
